This passage reports Time and ED50 results from ChEMBL document CHEMBL3244045, “2-cyano-1,3-dicarbonyl compounds with antiallergic activity” (1977).

Format in all cases: functional
Assay [1] relates to Rattus norvegicus. Briefly: Antiallergic activity in sc dosed Wistar rat assessed as time between compound administration and ovalbumin challenge to give maximum activity by passive cutaneous anaphylaxis assay.
Assay [2] relates to Rattus norvegicus. Nature of the assay: Antiallergic activity in sc dosed Wistar rat assessed as inhibition of ovalbumin-mediated passive cutaneous anaphylaxis by measuring wheal formation at Tmax. The procedure, abridged:
(§1)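 Rat PCA: serum with heat-labile homocytotropic antibody raised in rats to crystallized ovalbumin, Bordetella pertussis vaccine adjuvant; PCA per Ovary–Bier method as modified by Goose and Blair. Test agents as sodium salts, dissolved in pH 7.2 buffer or suspended in 1% methylcellulose by solubility. ED50 from inhibition/log dose line, 95% confidence limits, slope and animal numbers given.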

In assay [3] the test system is Rattus norvegicus. Briefly: Antiallergic activity in po dosed Wistar rat assessed as inhibition of ovalbumin-mediated passive cutaneous anaphylaxis by measuring wheal formation administered 15 to 20 mins prior to ovalbumin challenge. The procedure, abridged:
as §1

SMILES strings stand for the structures.

As to `N#C[C-]1C(=O)c2ccccc2C1=O.[Na+]`, the Time with Rattus norvegicus [1] was found to be 10 min. The ED50 in the assay with Rattus norvegicus [2] turned out to be 85.3 µmol/kg.

With `Cc1cccc2c1C(=O)[C-](C#N)C2=O.[Na+]` (stereo not given), the Time with Rattus norvegicus [1] amounted to 10 min. In the assay with Rattus norvegicus [2], the ED50 was 74 µmol/kg.

Regarding `Cc1ccc2c(c1)C(=O)[C-](C#N)C2=O.[Na+]` (stereo not given), the Time in the assay on Rattus norvegicus [1] came to 10 min. Further, the ED50 with Rattus norvegicus [2] was found to be 44.1 µmol/kg.

Take `Cc1cc2c(cc1C)C(=O)[C-](C#N)C2=O.[Na+]`: in the assay on Rattus norvegicus [1], the Time stood at 10 min. Moreover, the ED50 in the assay with Rattus norvegicus [2] came out at 16.3 µmol/kg.

As for `CCc1cc2c(cc1CC)C(=O)[C-](C#N)C2=O.[Na+]`, the Time in the assay with Rattus norvegicus [1] stood at 20 min. Further, the ED50 with Rattus norvegicus [2] is 10.9 µmol/kg; in the assay on Rattus norvegicus [3], 60 µmol/kg.

For the compound `N#C[C-]1C(=O)c2cc3ccccc3cc2C1=O.[Na+]`, in the assay with Rattus norvegicus [1], the Time stood at 10 min. The ED50 with Rattus norvegicus [2] was 13.8 µmol/kg.

`COc1cccc2c1C(=O)[C-](C#N)C2=O.[Na+]` (stereo not given): the Time in the assay with Rattus norvegicus [1] is reported as 10 min. In addition, the ED50 in the assay on Rattus norvegicus [2] came out at 90.2 µmol/kg.

`N#C[C-]1C(=O)c2ccc(Cl)cc2C1=O.[Na+]` (stereo not given): the Time in the assay on Rattus norvegicus [1] worked out at 10 min. Also, the ED50 in the assay with Rattus norvegicus [2] is 59.7 µmol/kg.

Regarding `N#C[C-]1C(=O)c2cccnc2C1=O.[Na+]` (stereo not given), in the assay on Rattus norvegicus [1], the Time stood at 10 min. The ED50 in the assay with Rattus norvegicus [2] was 90.6 µmol/kg.

Regarding `N#C[C-]1C(=O)c2ccncc2C1=O.[Na+]` (stereo not given), in the assay on Rattus norvegicus [1], the Time worked out at 10 min. The ED50 with Rattus norvegicus [2] came to 120 µmol/kg.

`N#Cc1c([O-])c2ccccc2oc1=O.[Na+]`: the Time with Rattus norvegicus [1] was determined as 10 min. Further, in the assay with Rattus norvegicus [2], the ED50 is 39.1 µmol/kg.

For `Cc1ccc2oc(=O)c(C#N)c([O-])c2c1.[Na+]`, the Time in the assay with Rattus norvegicus [1] turned out to be 10 min. Moreover, in the assay with Rattus norvegicus [2], the ED50 was determined as 497 µmol/kg.

As for `Cc1ccc2c([O-])c(C#N)c(=O)oc2c1.[Na+]`, in the assay with Rattus norvegicus [1], the Time is given as 10 min. For the same compound, the ED50 with Rattus norvegicus [2] came out at 52.4 µmol/kg.

With `Cc1cccc2c([O-])c(C#N)c(=O)oc12.[Na+]`, in the assay on Rattus norvegicus [1], the Time stood at 10 min. Moreover, in the assay on Rattus norvegicus [2], the ED50 was 32.8 µmol/kg.

`CCc1ccc2c([O-])c(C#N)c(=O)oc2c1.[Na+]`: the Time with Rattus norvegicus [1] came out at 10 min. For the same compound, the ED50 in the assay with Rattus norvegicus [2] turned out to be 23.8 µmol/kg.

For the compound `Cc1cc2oc(=O)c(C#N)c([O-])c2cc1C.[Na+]`, in the assay on Rattus norvegicus [1], the Time turned out to be 10 min. For the same compound, in the assay with Rattus norvegicus [2], the ED50 is 15.2 µmol/kg.

Regarding `CCc1cc2c([O-])c(C#N)c(=O)oc2cc1C.[Na+]`, the Time with Rattus norvegicus [1] is listed as 10 min. In the assay on Rattus norvegicus [2], the ED50 came out at 10.1 µmol/kg.

In the case of `CCc1cc2oc(=O)c(C#N)c([O-])c2cc1CC.[Na+]`, the Time in the assay with Rattus norvegicus [1] came out at 10 min. The ED50 in the assay with Rattus norvegicus [2] is 7.6 µmol/kg; with Rattus norvegicus [3] it was 60 µmol/kg.

Consider `N#Cc1c([O-])c2cc3c(cc2oc1=O)CCCC3.[Na+]`, for which the Time in the assay on Rattus norvegicus [1] is recorded as 10 min. Further, the ED50 in the assay with Rattus norvegicus [2] amounted to 16.4 µmol/kg.

`Cc1ccc2c([O-])c(C#N)c(=O)oc2c1C.[Na+]`: in the assay with Rattus norvegicus [1], the Time was determined as 10 min. Also, the ED50 in the assay with Rattus norvegicus [2] came out at 26.2 µmol/kg.

For the compound `N#Cc1c([O-])c2cc3ccccc3cc2oc1=O.[Na+]`, the Time in the assay on Rattus norvegicus [1] was 10 min. Besides, the ED50 in the assay on Rattus norvegicus [2] worked out at 211 µmol/kg.

For `COc1ccc2oc(=O)c(C#N)c([O-])c2c1.[Na+]`, the Time with Rattus norvegicus [1] was determined as 10 min. Also, in the assay on Rattus norvegicus [2], the ED50 worked out at 28.2 µmol/kg.

As for `CCOc1ccc2c([O-])c(C#N)c(=O)oc2c1.[Na+]`, in the assay on Rattus norvegicus [1], the Time was determined as 10 min. In the assay with Rattus norvegicus [2], the ED50 was found to be 15.1 µmol/kg.

In the case of `O=C([O-])c1cc(=O)c2c(OCC(O)COc3cccc4oc(C(=O)[O-])cc(=O)c34)cccc2o1.[Na+].[Na+]` [CROMOLYN SODIUM], the Time in the assay on Rattus norvegicus [1] came out at 10 min. The ED50 with Rattus norvegicus [2] worked out at 13.1 µmol/kg.

In general, ED50 refers to the midpoint of the dose-response relation.
